Sampled rows, rich in hits. Any-hit rate of the full collection: about 2.8%.
NCF1 inh = blocks human p47phox regulatory protein of NADPH oxidases; inhibition, % at 24.7 µM; p47phox/p22phox peptide binding, fluorescence polarization, 2 h; 220,000 tested, 0.53% active
14-3-3 Bad PPI = disrupts binding of bovine 14-3-3 zeta to phospho-Bad peptide | P63103 | TR-FRET 14-3-3zeta/Dy647-pBad peptide displacement, 1 h | inhibition, % at 21.7 µM | 220,000 tested, 0.71% active | AID 781;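 active means inhibition above about 70%, limit read from the data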
Target sequence (P63103 whole entry, looked up): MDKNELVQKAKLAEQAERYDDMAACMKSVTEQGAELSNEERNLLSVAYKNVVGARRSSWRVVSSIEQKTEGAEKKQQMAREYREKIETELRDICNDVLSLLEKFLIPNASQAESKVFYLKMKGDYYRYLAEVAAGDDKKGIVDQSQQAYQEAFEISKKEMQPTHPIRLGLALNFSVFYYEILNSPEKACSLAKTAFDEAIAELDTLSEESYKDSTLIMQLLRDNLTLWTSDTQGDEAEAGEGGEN
eIF4E-4G inh = inhibitors of eIF4E and eIF4G interaction in translation initiation. P63073+Q04637. 220,000 tested, 0.37% active. AID 782. TR-FRET eIF4E-eIF4GI(517-606) binding, 2 h. inhibition, % at 21.7 µM
Wee1 stabilizer = human Wee1 degradation inhibition, primary screen; P30291; HeLa Luc-Wee1K328M stability, luciferase luminescence; 100% = proteasome inhibitor MG132 effect; reporter increase, % at 5 µM; 220,000 tested, 1.2% active; AID 1321;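 active means activation above the mean of all tested compounds plus 3 SD, set per screening run, cut at about 8.8% in these data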;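 further: cells exposed to compound for 20 h before luminescence read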
RBBP9 inhibitor = blocks human serine hydrolase RBBP9 | O75884 | recombinant RBBP9, FP-Rh probe fluorescence polarization | inhibition, % at 7.94 µM | 220,000 tested, 0.2% active | AID 1515;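 active means inhibition above the campaign mean of all tested compounds plus 3 SD, cut at about 14% in these data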
Target sequence (O75884 whole entry, looked up): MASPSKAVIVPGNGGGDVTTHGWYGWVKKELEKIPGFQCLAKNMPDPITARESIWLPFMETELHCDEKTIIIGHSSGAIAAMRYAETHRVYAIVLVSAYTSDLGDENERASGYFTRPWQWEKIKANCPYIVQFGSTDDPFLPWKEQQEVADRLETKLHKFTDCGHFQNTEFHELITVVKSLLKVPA
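Test system – recombinant human RBBP9 · Input – RBBP9 2.5 µM in dispensing solution, pre-mixing · Medium – Tris buffer pH 8.0, NaCl, Pluronic · Schedule – preincubation 30 min plus labeling 45 min at 25 °C · Measured by – fluorescence polarization · Measure – % inhibition · Controls – DMSO and no-protein wells · Replicates – one well per compound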
Large screens that a line does not name were inactive; [ ] = remark or other dose.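 How the source made its calls, unless noted: active means inhibition above about 30% (limit read from the data); inactive means the rest.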

CC1CCC2(CC1)NC(=O)N(CC(=O)N1CCN(S(=O)(=O)c3ccccc3)CC1)C2=O (stereo unspecified)	Wee1 stabilizer 9.7
CCCCOc1nc2ccccc2nc1C(C#N)S(=O)(=O)c1ccccc1 (stereo unspecified)	14-3-3 Bad PPI 72
Cc1cc(C(=O)N/N=C/c2cc(N=Nc3ccccc3)ccc2O)n[nH]1	NCF1 inh 35
Cc1cccc(C)c1NC(=O)N1C(C(=O)O)CSC1C(=O)O (stereo unspecified)	NCF1 inh 67 (no result: 14-3-3 Bad PPI, eIF4E-4G inh)
FC(F)(F)c1cccc(NC(=S)NCC(c2cccnc2)N2CCOCC2)c1 (stereo unspecified)	none
COc1ccc(-n2c(C)nc3cc(C(=O)NCc4ccco4)ccc32)cc1	none
O=C(c1ccc(Cl)c([N+](=O)[O-])c1)N(c1ccccn1)c1ccccn1	none
COC(=O)[C@@H]1C[C@H]2CC[C@H](O)C[C@H]2N1Cc1ccc(-c2ccccc2)cc1	none (no result: Wee1 stabilizer, RBBP9 inhibitor)
COc1ccc(NC(=O)Nc2cccc(OC)c2)cc1	none (no result: NCF1 inh, 14-3-3 Bad PPI, eIF4E-4G inh)
CCn1c(SCC(=O)NCc2ccc3c(c2)OCO3)nnc1-c1cccs1	eIF4E-4G inh 68
Cc1cccc(Nc2c(F)c(F)c(F)c(F)c2C(=O)O)c1	none
CC1CC(=O)Nc2ccccc2N1C(=O)CN1CCN(C=O)CC1 (stereo unspecified)	none
CCOC(=O)c1ccc(NC(=O)NCc2ccc(OC)cc2)cc1	14-3-3 Bad PPI 79
CCOC(=O)C1CCCN(Cc2ccccc2Cl)C1 (stereo unspecified)	14-3-3 Bad PPI 71
O=C(NC1CC1)c1cc(-c2ccco2)nc2ccccc12	14-3-3 Bad PPI 83, eIF4E-4G inh 57
COc1ccc(-c2csc(-c3ccc(C(=O)O)cc3)n2)cc1	Wee1 stabilizer 10
COc1ccc(-c2csc(C)n2)cc1	Wee1 stabilizer 9.0
COC(=O)Cc1c(C(=O)OC)nnn1-c1ccc(OC)cc1	none
CC(=O)Nc1ccc(NC=C(C#N)C#N)cc1	none
Cc1c(OC(=O)c2ccc([N+](=O)[O-])cc2)c2c(c[n+]1C)COC(C)(C)OC2	eIF4E-4G inh 41[fluorescence artefact?]
O=C(NCCc1cccc(F)c1)/C(=C/c1cccnc1)NC(=O)c1ccccc1	none
O=C(N=C1c2ccccc2CN1c1ccc(F)c(F)c1)c1cccnc1	14-3-3 Bad PPI 71
CCN(CC)c1ccc(C(=O)N/N=C(\C)c2cccnc2)cc1	none
Cc1cc(Br)cn2ccnc12	none
COc1cccc(OC)c1OCCN(C)C	14-3-3 Bad PPI 86
Cn1cnnc1SCc1ccccc1Br	none
CCN1CCN(C(=S)Nc2cc(S(=O)(=O)N(CC)CC)ccc2C)CC1	none
O=C(O)c1ccc(Cl)c2c1C1C=CCC1C(c1ccccn1)N2 (stereo unspecified)	NCF1 inh 40
COC(=O)CCN(C(=O)c1ccc(C)c([N+](=O)[O-])c1)c1ccccn1	Wee1 stabilizer 10.0
O=C(c1ccccc1Cl)N1CCC(n2cccc2)CC1	none
CCOC(=O)N1CCN(C(=O)c2oc3ccc(S(=O)(=O)N4CC(C)CC(C)C4)cc3c2C)CC1 (stereo unspecified)	none
CCOC(=O)C1CCCN(Cc2ccccc2OCC)C1 (stereo unspecified)	none
O=C(O)c1ccc(-n2cccc2/C=N\NC(=O)c2cc3cc(Br)ccc3o2)cc1	14-3-3 Bad PPI 80
NS(=O)(=O)c1ccc(NC(=O)c2ccc3nccnc3c2)cc1	eIF4E-4G inh 94
CCOc1ccc(NC(=O)CN2CCC(n3cnc4cc(F)ccc43)CC2)cc1	none
Cc1ccc(CSc2nnc(SCC(=O)N/N=C/c3c[nH]c4ccccc34)s2)cc1	NCF1 inh 39, 14-3-3 Bad PPI 95
CC1=CC2=NC(=O)CC(C)(C(=O)N(CC(=O)NC(C)(C)C)C3CCCC3)N2C=C1 (stereo unspecified)	none
CCN(C)Cc1c(C(=O)N2CCc3ccccc3C2)nc2ccc(Cl)cn12	none
CCNC(=O)c1cc2c(=O)n3cccc(C)c3nc2n(CCc2ccccc2)c1=N	none
CN(C)C(=O)CSc1nnc(-c2cccs2)n1-c1ccccc1	none
O=C1CC(c2ccccc2)CC(O)=C1C=Nc1ccc(Cl)cc1 (stereo unspecified)	none
Cc1nn(CCC(=O)O)c2nc(-c3cccnc3)cc(C(F)(F)F)c12	14-3-3 Bad PPI 73
